In publication PMC10966424 (Experimental and Therapeutic Medicine, 2024):

Tests used:
[1] = test system: NO production in LPS-stimulated RAW 264.7 cells; assay: LPS-stimulated NO production; format: cell-based, murine; settings: Mus musculus, RAW264.7, 24 h, read-out: IC50 of NO, LPS (0.1 µg/ml)-stimulated RAW 264.7 cells, 24 h
Procedure, shortened: (§1)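 Macrophages are grown in DMEM with 10% FBS at 37 °C and 5% CO2, seeded at 1x10^5 cells/well and cultured for 24 h. They are pretreated with test compound for 1 h, then given LPS for 24 h (RAW 264.7: 0.1 µg/ml; DH82: 2 µg/ml). Medium NO is measured by Griess reagent against a standard curve; supernatant PGE2 is measured by ELISA. Done at least in triplicate.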

[2] = test system: PGE2 production in LPS-stimulated RAW 264.7 cells; assay: LPS-stimulated PGE2 production; format: cell-based, murine; settings: Mus musculus, RAW264.7, 24 h, read-out: IC50 of PGE2, LPS (0.1 µg/ml)-stimulated RAW 264.7 cells, 24 h
Procedure, shortened: as §1

[3] = test system: Mycobacterium tuberculosis; settings: at low concentrations; cited from earlier work
[4] = MTT cell viability, RAW 264.7 macrophages; format: cell-based, murine; settings: mouse
Procedure, shortened: (§2)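 Cells are seeded at 1x10^5 cells/well, cultured for 24 h, then exposed to test compound at various concentrations for a further 24 h. MTT is added, formazan is dissolved in DMSO and absorbance is read at 570 nm. The tabulated viability is at 200 µM. Done at least in triplicate.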

[5] = MTT cell viability, DH82 macrophages; format: cell-based, canine; settings: dog
Procedure, shortened: as §2

iNOS [6] = assay: Western blot iNOS protein expression, DH82; format: cell-based, canine; settings: LPS-stimulated DH82; compared with nialamide
Procedure, shortened: (§3)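 Cells (2x10^5/well) are cultured for 24 h and pretreated with test compound for 1 h. LPS follows for 24 h (RAW 264.7: 0.1 µg/ml; DH82: 2 µg/ml). RIPA lysates (40 µg protein, BCA-quantified) are run on 10% SDS-PAGE and transferred to PVDF. Membranes are blocked in 5% milk, probed overnight at 4 °C with anti-iNOS and anti-COX-2 (1:1,000; canine-specific antibodies for DH82), then HRP secondary (1:3,000) for 2 h. Detection is ECL; densitometry uses GAPDH as the internal control; n=3.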

iNOS [7] = assay: Western blot iNOS protein expression, RAW 264.7; format: cell-based, murine; settings: LPS-stimulated RAW 264.7; compared with nialamide
Procedure, shortened: as §3

COX-2 [8] = assay: Western blot COX-2 protein expression, RAW 264.7; format: cell-based, murine; settings: LPS-stimulated RAW 264.7; compared with nialamide
Procedure, shortened: as §3

[9] = test system: ROS production in LPS-activated RAW 264.7 macrophages; assay: Intracellular ROS; format: cell-based, murine; settings: LPS 0.1 µg/ml, 50 to 200 µM, DCFH-DA
IL-10 = assay: LPS-stimulated IL-10 production; format: cell-based, murine; settings: LPS-stimulated RAW 264.7; compared with nialamide
Procedure, shortened: (§4)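 Seeding is 1x10^5 cells/well in DMEM with 10% FBS, followed by 24 h culture. Cells receive test compound for 1 h before LPS stimulation for 24 h (RAW 264.7: 0.1 µg/ml LPS; DH82: 2 µg/ml LPS). TNF-α, IL-6 and IL-10 in the culture medium are quantified by ELISA kits; n=3.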

IL-6 = assay: LPS-stimulated IL-6 production; format: cell-based, murine; settings: LPS-stimulated RAW 264.7; compared with nialamide
Procedure, shortened: as §4

TNF-α = assay: LPS-stimulated TNF-α production; format: cell-based, murine; settings: LPS-stimulated RAW 264.7; compared with nialamide
Procedure, shortened: as §4

DPPH radical scavenging = settings: compared with parent nialamide; 50 to 200 µM
Procedure, shortened: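 DPPH (200 µM in EtOH) is mixed 1:2 by volume with test compound solutions (50 to 200 µM in 70% EtOH). The mixture is incubated at 30 °C in the dark for 15 min, and the drop in absorbance at 517 nm is read. Scavenging % = [1-(A2/A1)]x100, where A1 is the blank without sample. (+)-Catechin is the positive control; n=3.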

ABTS+ radical scavenging = settings: compared with parent nialamide
Procedure, shortened: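 ABTS radical cation formed by mixing 7 mM ABTS in ethanol with 2.4 mM potassium persulfate and holding it in the dark at 25 °C for 24 h. The solution is added to test compound at several concentrations, mixed for 30 sec, then incubated for 30 min at 25 °C. Scavenging % = [1-(A2/A1)]x100, where A1 is the blank without sample. (+)-Catechin is the positive control; n=3.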

COX-2 [10] = assay: Western blot COX-2 protein expression, DH82; format: cell-based, canine; settings: LPS-stimulated DH82; compared with nialamide
Procedure, shortened: as §3

NF-κB = assay: Western blot NF-κB phosphorylation, RAW 264.7; format: cell-based, murine; settings: RAW 264.7 cells
Procedure, shortened: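 RAW 264.7 cells (2x10^5/well) are pretreated with test compound for 1 h, then stimulated with 0.1 µg/ml LPS for 24 h. RIPA lysates (40 µg) are separated on 10% SDS-PAGE and blotted to PVDF. Blots are probed overnight at 4 °C with anti-p-p65, p65, p-IκB and IκB (1:1,000), followed by HRP secondary and ECL detection. GAPDH is the loading control; three independent experiments.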

| SMILES | IC50 [1] [µM] | IC50 [2] [µM] | inhibition of Mycobacterium tuberculosis [3] | viability at 24 h, 200 µM [4] [%] | viability at 24 h, 200 µM [5] [%] | iNOS protein expression (iNOS [6]) | iNOS protein expression (iNOS [7]) | COX-2 protein expression (COX-2 [8]) | ROS production [9] | IL-10 production (IL-10) | IL-6 production (IL-6) | TNF-α production (TNF-α) | DPPH radical scavenging activity (DPPH radical scavenging) | ABTS+ scavenging activity (ABTS+ radical scavenging) | COX-2 protein expression (COX-2 [10]) | LPS-stimulated phosphorylation of NF-κB (NF-κB) |
| --- | --- | --- | --- | --- | --- | --- | --- | --- | --- | --- | --- | --- | --- | --- | --- | --- |
| O=C(CCNNC(=O)c1ccncc1)NCc1ccccc1 [Compound 1, nialamide, reference compound] | > 200 | > 200 | effectively inhibits | 102 ± 2.3 | 99.9 ± 1.2 | – | – | – | – | – | – | – | – | – | – | – |
| O=C(CCO)NCc1ccccc1 [Compound 5, 3-hydroxy-N-benzylpropanamide] | 63.5 ± 0.8 | 55.4 ± 0.7 | – | 99.9 ± 2.2 | 97.2 ± 1 | significant dose-dependent suppression | significant dose-dependent suppression | significant dose-dependent suppression | effectively suppress ROS production in a dose-dependent manner | potent dose-dependent suppression | potent dose-dependent suppression | potent dose-dependent suppression | enhancement | enhancement | significant dose-dependent suppression | dose-dependent inhibition |
| NCCC(=O)NCc1ccccc1 [Compound 3, 3-amino-N-benzylpropanamide] | 170 ± 1.9 | 155 ± 1.9 | – | 102 ± 2 | 99.7 ± 1.2 | – | – | – | – | – | – | – | – | – | – | – |
| COCCC(=O)NCc1ccccc1 [Compound 4, 3-methoxy-N-benzylpropanamide] | 178 ± 2 | 161 ± 2 | – | 102 ± 2.2 | 97.6 ± 1.1 | – | – | – | – | – | – | – | – | – | – | – |
| NC(=O)c1ccncc1 [Compound 7, isonicotinamide] | > 200 | > 200 | – | 101 ± 1.9 | 98.4 ± 1.2 | – | – | – | – | – | – | – | – | – | – | – |
